Source: article PMC3999706 (Biochemistry, 2013)
Values joined by “and” are separate entries in the source; they are usually repeats but may differ in a detail not shown here. Equal values may be shown once. Read-outs that look alike come from different tables or passages of the source.

Experiments:
[1] = target: sGC; conditions: 6c complex, ref [5], cited from earlier work
[2] = target: Ferrous Ns H-NOX; conditions: ref [5], cited from earlier work
[3] = system: Fe(II) Vc H-NOX; test: Stopped-flow kinetics and affinity of gaseous ligand binding to Fe; parameters: species or system Vibrio cholerae; conditions: for koff / Kd: Fe(II) Vc H-NOX, NO: 6c complex; for koff: displacement method; for Kd: calculated from kon and koff; for koff of 5c Vc H-NOX-NO complex, fast phase / koff of 5c Vc H-NOX-NO complex, slow phase: displacement with CO/dithionite
[4] = target: Fe(III) Vc H-NOX (Vibrio cholerae, UniProt Q9KLM3); test: biochemical; format: binding
[5] = system: Fe(II) Ns H-NOX; conditions: ref [14]; cited from earlier work
[6] = system: Fe(II) Vc H-NOX; test: Autoxidation of Fe; format: biochemical, Vibrio cholerae
How it was run: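 Recombinant Vc H-NOX was expressed in E. coli Rosetta 2(DE3)pLysS (heme and δ-aminolevulinic acid supplemented, IPTG, 48 h at 20 °C) and purified on TALON resin. The anaerobic Fe(II) protein was mixed with O2 by stopped-flow in 20 mM HEPES pH 7.3, 50 mM NaCl, 10% glycerol. Spectral changes were followed by diode-array over 65.5 s, and kobs was taken from single-exponential fits under pseudo-first-order conditions.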

[7] = estimated by computer simulation of A420 time courses

[C-]#[O+] [CO, Carbon monoxide]
Kd ([1]; read-out: affinity of CO for sGC (KD)): 260 µM | Kd ([2]; read-out: KD(CO) of ferrous Ns H-NOX): 1.4 µM | koff ([3]; 24 °C): 0.85 s⁻¹ | Kd [3]: 0.77 µM

c1c[nH]cn1 [Im, imidazole]
Kd [4]: 4200 µM

O=O [O2]
Kd ([2]; read-out: KD for O2 of Ns H-NOX, measured using a high pressure cell): 13000 µM | autoxidation rate of Fe(II) Ns H-NOX [5]: ~ 0.05 hr^−1 and 0.05 hr^−1 | second order reaction rate constant (slope of kobs versus [O2]) ([6]; 3 μM Fe(II) Vc H-NOX, 100-600 μM O2, 24 °C, A429): 4.8 M⁻¹ s⁻¹ | autoxidation rate of Fe(II) Vc H-NOX to ferric state (k4) ([6]; k4 = slope × KD(O2)): 0.06 s^−1 and ~ 0.06 s^−1

nitric oxide [NO]
Kd ([1]; read-out: affinity of NO for sGC (KD)): 0.054 µM | Kd ([2]; read-out: KD(NO) of ferrous Ns H-NOX): 0.00017 µM | koff ([3]; 24 °C): 0.3 s⁻¹ | Kd [3]: 0.00027 µM | k1 (second NO binding to 6c complex) [3, 7]: 2.5e+07 M⁻¹ s⁻¹ | k-1 (dissociation of quaternary complex) [3, 7]: 4500 s⁻¹ | k2 (limiting rate of 5c heme-NO complex formation) ([3]; excess NO, hyperbolic fit of kobs versus [NO], 24 °C): 720 s⁻¹ | koff of 5c Vc H-NOX-NO complex, fast phase ([3]; excess NO, 29% overall reaction): 0.01 s⁻¹ | koff of 5c Vc H-NOX-NO complex, slow phase ([3]; excess NO, 71% overall reaction): 0.001 s⁻¹ | overall conversion rate of 6c to 5c Vc H-NOX-NO complex ([3]; stoichiometric NO (2.5 μM each), 24 °C, global analysis): ~ 0.01 s^−1 | koff of 5c Vc H-NOX-NO complex, fast phase ([3]; stoichiometric NO, 16% overall reaction): 0.01 s⁻¹ | koff of 5c Vc H-NOX-NO complex, slow phase ([3]; stoichiometric NO, 84% overall reaction): 0.001 s⁻¹ | k-2 (re-association of NO with 5c Vc H-NOX) ([3]; y-intercept of kobs versus low [NO]): 1.9 s⁻¹
